Assay outcomes deposited in PubChem by several laboratories.
Compounds with a hit are over-represented: about 2.1% of the library has one in this group of screens.
Efflux pump mplx: inhibitors of Candida antifungal efflux pumps expressed in yeast; inhibition, % at 10 µM; AID 485275; S. cerevisiae Candida pump triplex, Nile Red efflux; hit rate 0.44% among 330,000;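 active = plate passing quality check with inhibition over a set limit, or well fluorescence over plate mean plus 4 SD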;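 also: Nile Red retained in pooled yeast measured as flow cytometry median fluorescence; 0% = buffer negative control and 100% = Enniatin B positive control; higher means more Nile Red kept so more efflux inhibition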
UCH37 inh: inhibitors of human deubiquitinating enzyme UCH37. purified proteasome/UCH37, Ub-AMC cleavage fluorescence. hit rate 0.33% among 330,000. Q9Y5K5. inhibition, % (test concentration not listed);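 active = mean inhibition over replicate wells above about 20%, limit read from the data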;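 also: 0% = compound-free wells with enzyme and 100% = wells lacking proteasome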
Target sequence (Q9Y5K5 whole entry, looked up): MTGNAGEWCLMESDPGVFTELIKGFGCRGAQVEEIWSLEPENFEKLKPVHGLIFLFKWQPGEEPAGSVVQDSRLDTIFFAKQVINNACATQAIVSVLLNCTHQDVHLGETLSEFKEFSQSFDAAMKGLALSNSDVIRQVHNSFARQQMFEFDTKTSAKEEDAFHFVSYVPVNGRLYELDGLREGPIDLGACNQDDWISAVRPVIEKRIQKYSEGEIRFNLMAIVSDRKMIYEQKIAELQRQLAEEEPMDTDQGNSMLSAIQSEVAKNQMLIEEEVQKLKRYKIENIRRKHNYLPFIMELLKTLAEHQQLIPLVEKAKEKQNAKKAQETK
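Test system – human UCH37 enzyme supplied as purified proteasome complex · Incubation – 30 min preincubation with enzyme, 25 min cleavage at room temperature · Detection – AMC fluorescence from Ub-AMC cleavage, excitation 355 nm, emission 460 nm · Benchmarks – no-proteasome wells (full inhibition) and compound-free wells (no inhibition)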
Mot1-301 SUMO: SUMOylation pathway inhibition by Mot1-301 growth rescue; S. cerevisiae Mot1-301 growth rescue, ATP luminescence, 38.5C; percent above DMSO median, 100 means doubled; growth rescue, % at 18.8 µM; hit rate 1% among 320,000; AID 2716;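 active = every valid replicate shows activation above 250% relative to neutral control wells; inactive = the rest, any valid replicate at or below 250%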;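 also: OY570 slx delta 5 strain wells were the positive control but not used for scaling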
RTF Ca sens inh: cardiac RTF calcium desensitization; AID 493244; inhibition, % at 7.15 µM; hit rate 0.12% among 340,000; P19429+P45379; IANBD-labeled cardiac RTF, Ca2+ fluorescence;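 active = inhibition above the mean inhibition of all tested compounds plus 3 SD, cut at about 17% in these data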;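 also: assay run at fixed EC70 calcium of 1.6 mM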
RTF Ca sens act: cardiac RTF calcium sensitization | IANBD-labeled TnC RTF fluorescence at EC20 calcium; 0% EC20 calcium, 100% full calcium | AID 493008 | hit rate 0.24% among 340,000 | P19429+P45379 | activation, % at 7.2 µM;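 active = activation above the mean over all tested compounds plus 3 SD, cut at about 30% in these data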;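 also: rise in fluorescence read as greater calcium sensitivity of cardiac thin filaments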
ARNT TACC3 PPI: disruptors of human ARNT/TACC3 interaction | hit rate 0.66% among 390,000 | AlphaScreen His-ARNT PAS-B/GST-TACC3 binding, luminescence; TACC3 fragment carries E629A point mutation | inhibition, % at 9.99 µM;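 active = mean inhibition of replicates at least 50% and at least half of replicates each reaching 50%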;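 also: 0% = complete ARNT plus TACC3 wells and 100% = ARNT alone without TACC3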
* hit, by the source's call.

For CC(=NNC(=S)Nc1c(C)cccc1C)c1cc2ccccc2o1 the results were UCH37 inh -1.1.
COc1cc(OC)c(-c2c3cc(O)c(=O)cc-3oc3cc(O)c(O)cc23)cc1OC was read as Efflux pump mplx 0.2, UCH37 inh 17.8, Mot1-301 SUMO -42.7, RTF Ca sens inh -487.7 and RTF Ca sens act 894.0*.
CN1CCN(C(c2cccnc2)c2ccc3cccnc3c2O)CC1 (stereo not drawn) was read as Efflux pump mplx 0.1, UCH37 inh 1.3, Mot1-301 SUMO 173.5, RTF Ca sens inh 6.4, RTF Ca sens act 0.3 and ARNT TACC3 PPI 67.8*.
COc1cc(/C=C2\SC(=Nc3cccnc3)NC2=O)cc(OC)c1OC was read as Efflux pump mplx -0.1, UCH37 inh 10.7 and Mot1-301 SUMO 15.0.
For Cc1ccc(CN2CCN(N=Cc3cc([N+](=O)[O-])ccc3Cl)CC2)cc1 the results were UCH37 inh 4.2.
N#CCC(=O)NN=C1CCCCC1C1CCCCC1 (stereo not drawn) was read as UCH37 inh 2.2.
Cc1c(N/N=C(\C#N)C(=O)c2ccccc2)c(=O)n(-c2ccccc2)n1C was read as UCH37 inh 13.9, RTF Ca sens inh -5.6, RTF Ca sens act 4.2 and ARNT TACC3 PPI 67.0*.
`CC1=Nc2ccccc2/C1=C\c1nc(-c2ccc(C(F)(F)F)cc2)oc1O` gave Efflux pump mplx -0.1, UCH37 inh 7.2, Mot1-301 SUMO -5.3, RTF Ca sens inh -44.6, RTF Ca sens act 155.9* and ARNT TACC3 PPI -1.3.
COC(=O)C[C@H]1C[C@@H]2c3cc(N(C)C)ccc3O[C@@H]2[C@@H](CO)O1 was read as ARNT TACC3 PPI 45.1*.
`O=C(CNC(=O)c1ccccc1F)NN=Cc1cccs1` gave UCH37 inh 1.1.
c1cnc2ncc3sccc3c2c1 was read as Efflux pump mplx -0.1, UCH37 inh 28.2*, Mot1-301 SUMO 3.6, RTF Ca sens inh -8.9, RTF Ca sens act -0.8 and ARNT TACC3 PPI 1.4.
For S=c1[nH]nc(-c2ccccn2)n1N=Cc1ccccc1 the results were UCH37 inh 1.9.
`CCCCC[n+]1ccn(C2=C([O-])c3ccccc3C(=O)/C2=N\S(=O)(=O)c2ccc(Br)cc2)c1` gave Efflux pump mplx 0.2, UCH37 inh 6.7, Mot1-301 SUMO 3.8, RTF Ca sens inh 1.9, RTF Ca sens act -8.2 and ARNT TACC3 PPI -23.3.
COc1cccc(S(=O)(=O)N[C@@H]2CC[C@@H](CCn3cc(-c4ccccc4)nn3)O[C@H]2CO)c1 was read as ARNT TACC3 PPI -2.4.
`CC1(C)CC(=NNC(=O)c2n[nH]c3c2CCC3)CC(C)(C)N1` gave Efflux pump mplx -0.1, UCH37 inh 31.3*, Mot1-301 SUMO 4.6, RTF Ca sens inh -2.9 and RTF Ca sens act -6.1.
`COc1ccccc1NS(=O)(=O)c1cccc(C(=O)NN=Cc2cn(-c3ccccc3)nc2-c2ccccc2)c1` gave UCH37 inh -15.9.
`C/C(=N\NC(=O)c1ccccc1Cl)c1ccccn1` gave Efflux pump mplx -0.3, Mot1-301 SUMO 14.5, RTF Ca sens inh -16.7, RTF Ca sens act -0.3 and ARNT TACC3 PPI 67.0*.
For OC(CNCc1ccccc1)(c1ccccc1)c1ccccc1 the results were Efflux pump mplx 0.1, UCH37 inh 1.8, Mot1-301 SUMO -10.7, RTF Ca sens inh -3.2, RTF Ca sens act -1.9 and ARNT TACC3 PPI 3.4.
COc1ccc(C(=O)N/N=C(\C)c2ccccn2)cc1OC was read as Efflux pump mplx 0.0, Mot1-301 SUMO 1.4, RTF Ca sens inh -1.6, RTF Ca sens act 1.1 and ARNT TACC3 PPI 67.0*.
Screening O=C(Nc1ccccc1)c1ccc2nc(-c3ccco3)c(-c3ccco3)nc2c1 returned Efflux pump mplx -0.2, UCH37 inh -17.3, Mot1-301 SUMO -15.5, RTF Ca sens inh 10.0, RTF Ca sens act -9.2 and ARNT TACC3 PPI 47.1*.
CCN(CC)S(=O)(=O)c1cc(NS(=O)(=O)c2c(Cl)cccc2Cl)ccc1C was read as Efflux pump mplx -0.1, UCH37 inh -10.5, Mot1-301 SUMO -1.9, RTF Ca sens inh -2.5, RTF Ca sens act -2.1 and ARNT TACC3 PPI -1.7.
